The text below walks through data of ChEMBL document CHEMBL2203173 (J Med Chem, 2012).

By IC50 is commonly meant the concentration at which inhibition is half-maximal.

Experiment [1] deals with A549. Nature of the experiment: Ratio of compound IC50 to DFO IC50 for human A549 cells. Type of experiment: functional. An outline of the steps:
(§1)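 A549 human non-small cell lung carcinoma cells were exposed to agents for 72 h. IC50 is the concentration that inhibits cell growth to 50% of the untreated control. Values are mean ± SD of three experiments. The ratio is the compound IC50 divided by the IC50 of the reference chelator (DFO or NIH) from the same assay.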

Experiment [2] concerns A549. Nature of the experiment: Ratio of compound IC50 to NIH IC50 for human A549 cells. Type of experiment: functional. An outline of the steps:
as §1

The test system of experiment [3] is A549. Nature of the experiment: Antiproliferative activity at human A549 cells after 72 hrs by MTT assay. The experiment is classed as functional, cell-based. On the technique in general: Tetrazolium dyes change colour on reduction, which living cells bring about.
The next experiment has as its system DMS-53. Nature of the experiment: Antiproliferative activity at human DMS53 cells after 72 hrs by MTT assay. The experiment is classed as functional, cell-based.
Experiment [4] relates to SK-N-MC. The experiment in a line: Antiproliferative activity at human SK-N-MC cells after 72 hrs by MTT assay. The experiment is classed as functional, cell-based.
For the next experiment, the system named is MRC5. The experiment in a line: Antiproliferative activity at human MRC5 cells after 72 hrs by MTT assay. The experiment is classed as functional, cell-based. Conditions: MRC5, 72 h.
Experiment [5] deals with SK-N-MC. Nature of the experiment: Induction of 59Fe mobilization in human SK-N-MC cells at 25 uM after 3 hrs by gamma-scintillation counter. Type of experiment: functional. The method in brief: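 SK-N-MC cells prelabeled with 59Fe-transferrin (0.75 μM) for 3 h/37 °C, then washed four times on ice with ice-cold PBS. Cells reincubated with or without chelators (25 μM) for 3 h/37 °C. Released 59Fe given as % of cellular 59Fe. Mean ± SD of three experiments.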

Experiment [6] deals with SK-N-MC. Nature of the experiment: Inhibition to 59Fe uptake from 59Fe-transferrin in human SK-N-MC cells at 25 uM after 3 hrs. Type of experiment: functional. Set-up: scale not given: the % may be the effect or the level left. An outline of the steps: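 SK-N-MC cells labeled with 59Fe-transferrin (0.75 μM) for 3 h/37 °C with or without chelators (25 μM). Cells washed four times on ice with ice-cold PBS. Internalized 59Fe separated with Pronase (1 mg/mL) and expressed as % of control. Mean ± SD of three experiments.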

As for `CCN(C)C(=S)NN=C(c1ccccn1)c1ccccn1`, the “Ratio IC50” value in the experiment with A549 [1] and in the experiment with A549 [2] was 137 each time. Also, the IC50 in the experiment on A549 [3] (a549) is 10 nM; in the experiment with DMS-53 (dms-53), 8 nM; with SK-N-MC [4] it was 4 nM.

In the experiment on SK-N-MC [4], `CCN(C)C(=S)N/N=C(\c1ccccc1)c1ccccn1` had an IC50 of 6 nM.

For `O=C(N/N=C/c1c(O)ccc2ccccc12)c1ccncc1`, the IC50 in the experiment on MRC5 is more than 10000 nM; in the experiment with A549 [3] (Homo sapiens, A549, 72 h), 2200 nM; in the experiment on DMS-53 (Homo sapiens, DMS-53, 72 h) it was 1100 nM; with SK-N-MC [4], 1100 nM. For the same compound, the Activity in the experiment on SK-N-MC [5] was found to be 44.9%; in the experiment with SK-N-MC [6], 5.3%.

In the case of `CN(C(=S)NN=C(c1ccccn1)c1ccccn1)c1ccccc1`, the IC50 in the experiment on SK-N-MC [4] worked out at 6 nM.

On to `CC(=O)N(O)CCCCCNC(=O)CCC(=O)N(O)CCCCCNC(=O)CCC(=O)N(O)CCCCCN` [DEFEROXAMINE], for which the IC50 in the experiment on MRC5 is more than 10000 nM; in the experiment on A549 [3] (Homo sapiens, A549, 72 h) it was 7500 nM; with DMS-53 (Homo sapiens, DMS-53, 72 h) it was 10000 nM. The values for the Activity in the experiment on SK-N-MC [5] and in the experiment on SK-N-MC [6] were 15.2% and 84%, respectively.

As to `COc1cc([C@@H]2c3cc4c(cc3[C@@H](O[C@@H]3O[C@@H]5CO[C@@H](C)O[C@H]5[C@H](O)[C@H]3O)[C@H]3COC(=O)[C@H]23)OCO4)cc(OC)c1O` [ETOPOSIDE], the 50% inhibitory concentration (IC50) worked out at 800 nM in the experiment with A549 [3] (Homo sapiens, A549, 72 h) and 1500 nM with DMS-53 (Homo sapiens, DMS-53, 72 h).

On to `CCN(C(=S)NN=C(c1ccccn1)c1ccccn1)c1ccccc1`, for which 10 nM corresponded to half-maximal inhibition in the experiment on SK-N-MC [4] (IC50).

In the experiment with SK-N-MC [4], `CCN(CC)C(=S)N/N=C(\c1ccccc1)c1ccccn1` displayed an IC50 of 11 nM.
